Experimental data from different studies.
Lines come from different studies, so protocols differ.
Read-out: cell growth or viability

| Compound | cell line | method | tested at | time | endpoint | value |
| --- | --- | --- | --- | --- | --- | --- |
| C/C1=C/C(=O)O[C@@H]2C[C@@H](CC[C@H](C)/C=C\C=C\CC1)O[C@@](OCCc1ccccc1)([C@@H]1CSC(=O)N1)C2 | MDA-MB-231 | MTT |  | 72 h | IC50 | 2.71 µM |
| O=C(c1ccc(F)cc1)c1c[nH]c2ncc(-c3ccc(N4CCNCC4)nc3)cc12 | MRC5 | MTT | 10 µM | 48 h | viability | 89.4% |
| C/C1=C/C(=O)O[C@@H]2C[C@@H](CC[C@H](C)/C=C\C=C\CC1)O[C@@](O)([C@@H]1CSC(=O)N1)C2 | MDA-MB-231 | MTT |  | 72 h | IC50 | 4.19 µM |
| [Cl-].[Cl-].[Co+2] | BEL-7404 | MTT |  | 48 h | IC50 | > 150 µM |
| COc1cc2c(cc1OS(N)(=O)=O)CC[C@@H]1[C@@H]2CC[C@]2(C)[C@@H](OS(N)(=O)=O)CC[C@@H]12 | MDA-MB-231 |  |  |  | GI50 | 0.29 µM |
| COc1cc2c(cc1OS(N)(=O)=O)CCN(Cc1cc(Br)c(OC)c(OC)c1)C2 | MDA-MB-231 | WST-1 |  | 96 h | GI50 | 0.03 µM |
| O=C(c1ccc(F)cc1)c1c[nH]c2ncc(-c3ccnc(N4CCOCC4)c3)cc12 | MRC5 | MTT | 10 µM | 48 h | viability | 89.4% |
| C1COCCN1.COc1ccc(/C=C\c2cc(I)c(OC)c(I)c2)cc1OP(=O)(O)O | KM-20L2 | SRB |  | 48 h | GI50 | > 1 µg/mL |
| COc1c2c(cc3c1OCO3)[C@]13C=C[C@H](OC)C[C@@H]1[N@](C2)C[C@H]3OC(=O)c1ccco1 | MRC5 | WST-1 |  |  | IC50 | > 10 µM |
| Cl.O[C@]12C=C(c3nccc4c3[nH]c3ccccc34)[C@@H]3CCN(CCCC/C=C\CC1)C[C@@]31C[C@@H]3/C=C\CCCCN3[C@H]12 | LLC-PK11 | neutral red |  | 48 h | IC50 | 0.69 µg/mL |
| CO[C@]1([C@@H]2CSC(=O)N2C2CCCC2)C[C@H]2C[C@@H](CC[C@H](C)/C=C\C=C\CC/C(C)=C\C(=O)O2)O1 | MDA-MB-231 | MTT |  | 72 h | IC50 | 5.07 µM |
| COc1ccc(C(=O)c2c[nH]c3ncc(-c4ccc(N5CCN(S(C)(=O)=O)CC5)nc4)cc23)cc1 | MRC5 | MTT | 10 µM | 48 h | viability | 70.1% |
